Hits are enriched below; roughly 2.3% of the tested compounds scored in any of these assays.
TRPC4 block = blocks the mouse TRPC4 cation channel; Q9QUQ5; HEK293 TRPC4beta/mu-opioid, DAMGO-evoked Fluo4 calcium flux; active compounds read low; B-score at 10 µM; actives 0.39% (n = 300,000); AID 2247;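 active = B-score over 3 SD under the library average, no early fluorescence shift, positive overall ratio signal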
Target sequence (Q9QUQ5 whole entry, looked up): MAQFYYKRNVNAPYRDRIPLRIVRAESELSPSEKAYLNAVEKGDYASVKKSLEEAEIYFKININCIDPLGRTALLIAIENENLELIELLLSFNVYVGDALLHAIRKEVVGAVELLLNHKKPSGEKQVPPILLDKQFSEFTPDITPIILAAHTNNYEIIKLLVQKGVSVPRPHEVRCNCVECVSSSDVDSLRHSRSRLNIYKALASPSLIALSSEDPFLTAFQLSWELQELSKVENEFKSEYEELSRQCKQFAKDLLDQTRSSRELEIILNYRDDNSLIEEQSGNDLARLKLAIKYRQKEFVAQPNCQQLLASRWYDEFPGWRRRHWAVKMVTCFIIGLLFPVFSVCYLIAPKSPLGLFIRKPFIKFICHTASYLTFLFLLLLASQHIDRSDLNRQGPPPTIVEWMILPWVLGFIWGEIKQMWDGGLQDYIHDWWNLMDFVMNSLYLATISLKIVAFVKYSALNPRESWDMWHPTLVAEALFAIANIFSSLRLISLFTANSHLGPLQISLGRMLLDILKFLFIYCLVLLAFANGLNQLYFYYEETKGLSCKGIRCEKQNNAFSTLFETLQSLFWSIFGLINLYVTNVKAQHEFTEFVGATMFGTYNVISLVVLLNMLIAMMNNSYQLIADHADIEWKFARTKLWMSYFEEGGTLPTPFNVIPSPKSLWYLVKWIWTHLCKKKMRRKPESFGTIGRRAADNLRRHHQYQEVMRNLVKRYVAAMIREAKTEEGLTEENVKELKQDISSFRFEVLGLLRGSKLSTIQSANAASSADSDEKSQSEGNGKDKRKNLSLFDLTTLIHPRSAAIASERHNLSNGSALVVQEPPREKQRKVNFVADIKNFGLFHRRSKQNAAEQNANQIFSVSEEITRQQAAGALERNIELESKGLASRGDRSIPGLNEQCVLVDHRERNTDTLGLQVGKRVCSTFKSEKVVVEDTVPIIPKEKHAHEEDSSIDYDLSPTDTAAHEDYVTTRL
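System: stable TRPC4beta/mu-opioid receptor HEK293 cells; Dosing: single-point compound dosing; Measured by: Fluo4 Ca2+ flux fluorescence; Read-out basis: per-well B score of integrated baseline-normalized Fluo4 ratio.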
TRPC4 agonist = activators of mouse TRPC4 channel | Q9QUQ5 | HEK293 TRPC4beta/mu-opioid, Fluo4 calcium fluorescence; active compounds read high | B-score at 10 µM | actives 0.49% (n = 310,000);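 active = B-score above 5 SD of library B-scores, and initial fluorescence ratio not above library mean plus 5 SD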;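 note: positive B-score marks a calcium rise read as TRPC4 activation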
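System – HEK293 cells stably co-expressing mouse TRPC4beta and mu-opioid receptor · Signal – Fluo4 calcium-sensitive dye fluorescence, kinetic, 1 Hz baseline · Benchmarks – buffer (low) and maximal DAMGO (high) · Read-out – B score of integrated fluorescence ratio per well · Incubation – dye loading 45 min room temperature, 110 s kinetic read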
TRPC4 PAM = TRPC4 (mouse) allosteric potentiation; HEK293 TRPC4beta/mu-opioid, DAMGO EC20, Fluo-4 Ca2+ flux; active compounds read high; B-score at 10 µM; actives 0.42% (n = 310,000); AID 2227;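 active = B-score of calcium response area above 5 SD of library B-scores, with initial fluorescence ratio within 5 SD of library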;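 note: B-score of integrated fluorescence ratio over time as area under calcium response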
TRPC6 activator = activates the mouse TRPC6 cation channel. Q61143. HEK293-TRPC6 membrane potential dye fluorescence; active compounds read high. B-score at 10 µM. actives 0.13% (n = 310,000);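 active = B-score of the integrated fluorescence ratio above library mean plus 3 SD, and starting fluorescence ratio within library mean plus 5 SD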;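 note: higher score means more depolarization so channel activation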
TRPC6 inhibitor = mouse TRPC6 channel inhibition | Q61143 | AID 2553 | B-score at 10 µM | HEK293-TRPC6, membrane potential dye, ACh-evoked depolarization; active compounds read low | actives 1.1% (n = 310,000);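 active = B-score under library mean minus 3 SD, initial fluorescence not abnormally high, positive integrated signal ratio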;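 note: B-score derived from integrated fluorescence ratio over the kinetic read; more negative B-score means stronger inhibition of depolarization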
TRPC4 sel inh 2 = mouse TRPC4 off-target activity of TRPC6 inhibitors, second screen. inhibition, % at 10 µM. shares compounds with TRPC6 inhibitor. actives 42% (n = 920). AID 2776. HEK293 TRPC4/MOR, membrane potential dye fluorescence; channel activated by saturating DAMGO dose;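 active = compounds whose fluorescence signal differed from control wells by over 3 SD, either direction, in both duplicate plates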
TRPC4 spec = tests whether TRPC6 inhibitors also affect mouse TRPC4; HEK293 TRPC4/mu-opioid, membrane potential fluorescence; shares compounds with TRPC6 inhibitor; activity change, negative = inhibition, % at 10 µM; actives 61% (n = 920);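 active = rise or fall in signal beyond 3 SD of buffer-only wells in both replicate plates, either sign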;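 note: integrated kinetic ratio of fluorescence range over baseline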
HEK293 MPD ctr 2-1 = second counter-screen for TRPC6 inhibitors: parental HEK293 cells; shares compounds with TRPC6 inhibitor; parental HEK293 membrane potential dye fluorescence; maximal acetylcholine challenge after compound addition; signal change vs control, % at 10 µM; actives 31% (n = 920);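 active = membrane potential signal moving either way by over 3 SD of the maximum-effect control, in both duplicate plates, meaning non-specific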
HEK293 MPD ctr-1 = checks TRPC6 inhibitor effects in parental HEK293 cells. membrane potential signal change, % at 10 µM. actives 60% (n = 920). shares compounds with TRPC6 inhibitor. parental HEK293 membrane potential dye fluorescence. AID 2780;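 active = membrane potential signal shifting up or down by more than 3 SD of buffer-only wells, on both duplicate plates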
HEK293 MPD ctr-2 = checks TRPC6 modulator effects in parental HEK293 cells | membrane potential dye fluorescence | membrane potential signal change, % at 10 µM | shares compounds with TRPC6 inhibitor | actives 51% (n = 2,400) | AID 488924;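 active = membrane potential signal moves up or down beyond 5 SD from buffer-only wells, on both duplicate plates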
HEK293 MPD ctr 2-2 = parental HEK293 nonspecific activity of TRPC6 modulators, second screen | shares compounds with TRPC6 inhibitor | membrane potential dye fluorescence; after compound, maximal acetylcholine stimulation | inhibition, % at 10 µM | actives 14% (n = 2,400) | AID 488926;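 active = membrane potential signal drops by more than 5 SD from the mean control signal, in both duplicate plates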;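 note: plate controls were acetylcholine ECmax control wells for no effect and buffer only wells for full effect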
TRPC4/MOR mod = tests whether TRPC6 modulators also affect mouse TRPC4. shares compounds with TRPC6 inhibitor. HEK293 TRPC4/mu-opioid, membrane potential fluorescence. percent change from control (negative = decrease, positive = increase), % at 10 µM. actives 69% (n = 2,400);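 active = membrane potential signal moved up or down beyond 5 SD of buffer control wells, in both duplicate plates, actives on both sides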;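 note: plate controls were assay buffer wells for no effect and DAMGO maximal-effect wells for full effect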
TRPC4/MOR inh 2 = second check of whether TRPC6 modulators also affect mouse TRPC4; actives 55% (n = 2,400); HEK293 TRPC4/mu-opioid, membrane potential dye fluorescence; stimulated with maximal-effect DAMGO; AID 488928; inhibition, % at 10 µM; shares compounds with TRPC6 inhibitor;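 active = drop in membrane potential signal beyond 5 SD of the control wells in both duplicate plates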;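 note: TRPC4 counter screen for TRPC6 hits run under conditions tuned for TRPC6 not TRPC4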
TRPC6 block conf = confirmation of mouse TRPC6 inhibitors. HEK293-TRPC6, membrane potential dye, ACh-evoked depolarization. inhibition, % at 10 µM. shares compounds with TRPC6 inhibitor. actives 43% (n = 3,300);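 active = fluorescence ratio falls more than 5 SD below the full-stimulation control mean, in both duplicate runs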;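 note: integrated fluorescence ratio of peak minus minimum over baseline after agonist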
TRPC6 act confirm = mouse TRPC6 activator confirmation; shares compounds with TRPC6 inhibitor; HEK293-TRPC6 membrane potential dye fluorescence, FDSS; activation, % at 10 µM; actives 11% (n = 2,800); AID 488961;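 active = ratio signal rise beyond 5 SD above unstimulated control wells' mean, seen in both duplicate runs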;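 note: plate controls were buffer EC0 wells for no effect and acetylcholine ECmax response for full effect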
* marks the source's active call; other numbers are inactive results; i = inactive; . = no result shown; + = active, no number.

SMILES	TRPC4 block	TRPC4 agonist	TRPC4 PAM	TRPC6 activator	TRPC6 inhibitor	HEK293 MPD ctr-2	HEK293 MPD ctr 2-2	TRPC4/MOR mod	TRPC4/MOR inh 2	TRPC6 block conf	TRPC6 act confirm	others
Cc1cccc(NC(=S)N(CCCN(C)C)Cc2cc3cc4c(cc3[nH]c2=O)OCO4)c1	i	i	i	i	i	.	.	.	.	.	.
CCN(Cc1cnn(C)c1)C(=O)c1ccc(OC2CCN(S(=O)(=O)N(C)C)CC2)cc1	i	i	i	i	i	.	.	.	.	.	.
CC(Nc1cc(N2CCNCC2)ccc1[N+](=O)[O-])c1ccccc1 (stereo not drawn)	i	75*	i	i	-7.09*	.	.	.	.	i	i	TRPC4 sel inh 2=71.5%*;TRPC4 spec=i;HEK293 MPD ctr 2-1=i;HEK293 MPD ctr-1=-182.5%*
CN(C)CCOC1c2ccccc2CSc2ccccc21 (stereo not drawn)	i	i	i	i	-7.76*	.	.	.	.	53.3%*	.	TRPC4 sel inh 2=i;TRPC4 spec=5.7%*;HEK293 MPD ctr 2-1=39.5%*;HEK293 MPD ctr-1=6.8%*
CN(/C(=N/S(=O)(=O)c1ccccc1)c1ccccc1)S(=O)(=O)c1ccccc1	i	i	i	i	-6.46*	i	i	10.5%*	i	i	i
O=C(NCC(c1ccco1)N1CCCC1)c1ccc(Cl)cc1 (stereo not drawn)	i	i	i	i	i	.	.	.	.	.	.
Cc1ccc(-n2c(SCC(N)=O)nnc2-c2ccc(S(=O)(=O)N3CCCCC3)cc2)c(C)c1	i	i	i	i	-6.03*	i	i	39.5%*	i	41.0%*	i
c1cncc(-c2cn(C[C@H]3CC[C@@H]([C@@H]4CC[C@H](Cn5cc(-c6cccnc6)nn5)O4)O3)nn2)c1	i	i	i	i	i	.	.	.	.	.	.
COC(=O)/C=C1/SC(=NC(=O)c2ccccc2)NC1=O	i	i	i	i	i	.	.	.	.	.	.
CN(C)/C=C1\Cc2ccccc2C1=O	i	i	i	i	i	.	.	.	.	.	.
O=C(N/N=C/c1sc(N2CCOCC2)nc1-c1ccccc1)c1cccc(S(=O)(=O)N2CCCC2)c1	i	i	i	i	-5.93*	453.5%*	i	-55.5%*	i	i	i
O=C(CN1CCCCC1)Nc1ccc(N2CCCCCC2)cc1	i	i	i	i	-6.6*	i	i	i	36.5%*	54.0%*	i
Cc1ccc2nc(C)cc(NCCO)c2c1	i	i	i	i	-8.41*	-281.5%*	81.0%*	-48.0%*	53.5%*	57.5%*	i
Cc1cc(Br)ccc1OCCCCNC(C)(C)C	i	i	i	i	i	.	.	.	.	.	.
COc1ccc2nc(C)cc(N3CCOCC3)c2c1	i	i	i	i	-11.6*	-427.5%*	100.0%*	-60.0%*	67.0%*	76.0%*	i
CN(C)CCCN(C(=O)c1ccc(C(=O)c2ccccc2)cc1)c1nc2c(F)cccc2s1	i	i	i	i	-6.25*	i	i	i	82.0%*	60.5%*	i
C#CCNC(=O)C1=C[C@@H](c2ccc3c(c2)OCO3)C[C@@H](OCCCCO)O1	i	i	i	i	i	.	.	.	.	.	.
Cc1sc2ncn(CC(=O)Nc3c(F)cccc3F)c(=O)c2c1S(=O)(=O)N1CCC(C)CC1	i	i	i	i	i	.	.	.	.	.	.
COc1ccc(CNc2nc3ccccc3n2CCN2CCCCC2)c(OC)c1	i	i	i	i	-10.1*	.	.	.	.	i	i	TRPC4 sel inh 2=42.5%*;TRPC4 spec=9.3%*;HEK293 MPD ctr 2-1=252.0%*;HEK293 MPD ctr-1=7.9%*
CCN(C(=O)CCNC(=O)Cn1cnc2ccccc2c1=O)c1cccc(Cl)c1	i	i	i	i	i	.	.	.	.	.	.
CCCCN1C(=O)/C(=C/C=C2\Oc3ccccc3N2CC)SC1=S	i	i	i	34.8*	i	338.5%*	i	99.0%*	i	i	i
CC(NCc1ccc(N(C)C)cc1)C1CC2CCC1C2 (stereo not drawn)	i	i	i	i	-6.55*	231.0%*	70.0%*	51.0%*	60.5%*	77.0%*	.
Cc1ccc(O)c(CNCCNCc2cc(C)ccc2O)c1	i	i	i	i	-6.38*	161.0%*	i	16.5%*	82.0%*	44.0%*	.
CCOCCCn1c(=N)c(C(N)=S)cc2c(=O)n3cccc(C)c3nc21	i	i	i	i	-8.93*	.	.	.	.	i	i	TRPC4 sel inh 2=i;TRPC4 spec=i;HEK293 MPD ctr 2-1=26.5%*;HEK293 MPD ctr-1=-196.5%*
CCC(C)[C@H](NC(=O)C1CCN(C(=O)[C@H](Cc2ccccc2)NS(=O)(=O)c2ccc(C)cc2)CC1)C(=O)O (stereo partly drawn)	i	i	i	i	i	.	.	.	.	.	.
C=CCn1c(Oc2cccc(C)c2)nc2c1c(=O)n(C)c(=O)n2C	i	i	i	i	i	.	.	.	.	.	.
CCCC[C@@H]1CNCCN1CCc1cc(C(F)(F)F)cc(C(F)(F)F)c1	i	i	i	i	i	.	.	.	.	.	.
COc1cccc(C2=Nc3cccc4cccc(c34)N2)c1	i	i	i	i	-8.12*	-94.0%*	i	-26.0%*	74.5%*	52.5%*	i
CC(=O)N(C)c1nnc(-c2cnccn2)s1	i	i	i	i	-6.46*	-233.5%*	i	-32.0%*	i	i	i

Screens: PubChem, Johns Hopkins Ion Channel Center
